# High-throughput results: PubChem BioAssay, Broad Institute
# In the library only some 4.4% were active in any assay of this set; here they are far more common.
# HSF1 inhib: HSF1 inhibition; NIH3T3-HGL HSE-luciferase, MG132-induced, luminescence 8 h; stronger effect = lower value; activity change, negative = inhibition, % at 7.5 µM (by protocol); AID 2098; hit rate 0.77% among 300,000;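 active means more than half of replicate wells show activity change below -50%, luminescence cut by over half; inconclusive means some wells, but at most half, below -50%; inactive means no replicate well below -50%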;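 further: luciferase reports HSF-1 transcriptional activity via heat shock element; 0% = median of DMSO wells and -100% = zero luminescence signal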
# Calb FLC: C. albicans growth modulation with fluconazole; C. albicans CaCi-2 + fluconazole, Alamar Blue growth, 48 h; growth inhibition, % (concentration not given with the values); hit rate 0.57% among 300,000; AID 1979;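 active means growth inhibition above about 58% in most replicates, limit read from the data, passing the limit was not always enough; inconclusive means exactly half the replicates above a set limit; inactive means most replicates below a set limit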;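 further: all wells also contain fluconazole at 8 µg/ml as a sub-toxic cotreatment; 0% = median of DMSO wells and 100% = median of geldanamycin control wells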
# HIF activator: HIF pathway transcriptional activation; U2OS HRE-luciferase reporter, luminescence; normalized: DMSO 0%, desferrioxamine 100%; activation, % at 7.5 µM (by protocol); hit rate 0.32% among 300,000; AID 1910;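 active means mean activation of at least 10% of the iron chelator positive control signal, with at least half of replicates also reaching 10%; inconclusive means mean and replicate majority disagree about reaching 10%; inactive means mean and most replicates under 10%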
# T cruzi inh: blocks replication of Trypanosoma cruzi; T. cruzi beta-gal in NIH3T3, luminescence, 90 h; inhibition, % (no concentration beside the values); hit rate 1.4% among 300,000; AID 1885;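 active means mean inhibition across valid replicates above about 55%, limit read from the data; inconclusive means mean below that limit but half or more replicates reach it; inactive means mean below it, under half of replicates reach it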;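 further: signal also drops with host cell toxicity which is not excluded here; 0% = plate median of DMSO wells and 100% = zero luminescence signal; higher percent means less beta-gal luminescence so fewer parasites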
#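 System: mouse NIH/3T3 fibroblasts infected with β-gal-expressing T. cruzi Tulahuen C4 / Input: NIH/3T3 cells, 5,000 per well / Buffer or medium: Low-serum DMEM with 2% FBS / Probe or stimulus: 5000 reporter trypomastigotes per well / Schedule: ≥90 h infection period, 3 h prior cell attachment / Measured by: GalScreen luminescence, 60 min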
# HSF1 activator: increases HSF-1 driven luciferase reporter signal; activation, % at 9 µM; NIH3T3-HGL HSF-1 luciferase reporter, MG132, 8 h; 100% = twice DMSO control signal; hit rate 1.7% among 300,000; AID 504408;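 active means mean replicate activation of at least 50% with a set share of replicates each reaching 50%; inconclusive means only one of those two conditions met; inactive means mean below 50% and too few replicates reaching it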;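 further: 0% = median of the neutral control wells and 100% = twice that signal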
# An asterisk follows results filed as active; ? = inconclusive; nt = no result given.
SMILES,HSF1 inhib,Calb FLC,HIF activator,T cruzi inh,HSF1 activator
CC(C)(C)OC(=O)N/N=C/c1ccc(Br)cc1,18,-15,2,6,53*
COc1cc(C=O)ccc1OCc1cccc(Br)c1,24,0,2,-9,63*
CC(C)c1ccc(C2=C(O)c3ccccc3C(=O)C2=O)cc1,6,99*,0,5,6
Cc1ccc(O)c(NC(=O)C2CC(c3cccc(Br)c3)=NO2)c1 (stereo unspecified),17,8,0,-10,20
Cc1cccc(OCCNc2cc(N3CCN(C)CC3)ccc2[N+](=O)[O-])c1,2,-1,0,67*,-5
CCOC(=O)c1c(NC(=O)CSc2nnc3c(n2)[nH]c2ccccc23)sc2c1CCN(C)C2,0,-4,0,77*,22
CCOC(=O)N1CCN(S(=O)(=O)c2ccc(F)c(C(=O)Nc3ccc(C(C)C)cc3)c2)CC1,28,3,0,4,69*
O=C(NNc1nc2ccc(F)cc2s1)c1cccc(F)c1,28,44,2,67*,42
O=C(N/N=C/c1cc(Br)cc(Br)c1O)c1ccncc1,-4,?,13*,-4,-6
CCC(C)(C)NC(=O)c1ccc2c(c1)N(CC(=O)NC1CCCC1)C(=O)C(C)(C)O2,-7,7,0,11,-20
O=C(C[n+]1ccc(Cc2ccccc2)cc1)Nc1ccc([N+](=O)[O-])cc1Cl,-4,19,0,6,0
O=S(=O)(Cc1cc(-c2ccccc2Cl)no1)c1ccccc1,41,1,3,-2,72*
COc1cc(NC(=O)c2cccs2)ccc1NC(=O)Cc1ccccc1,3,3,0,-11,9
CCCc1cc(=O)oc2c(C)c(OCC(=O)NCCCn3ccnc3)ccc12,3,-7,0,-6,6
COc1ccccc1C(=O)Oc1ccc2ccc(=O)oc2c1,-5,-1,0,-6,-5
O=C(Nc1ccc(Br)cc1)c1cc2ccccn2n1,35,-14,2,10,71*
O=C1C(Nc2ccccc2)=C/C(=N/S(=O)(=O)c2cccs2)c2ccccc21,-94*,60,-3,60*,-95
Cc1cc(NC2CCCC2)n2nc(C)c(-c3ccccc3)c2n1,9,2,-1,60*,52*
CCCc1sc(N/N=C/c2ccccn2)nc1-c1ccc(F)cc1,15,18,20*,55*,26
CCCCN1C=CC(=C2C(=O)c3ccccc3C2=O)C=C1,-82*,11,-4,-6,-87
CC(=O)NC(c1ccccc1)c1cc([N+](=O)[O-])c2cccnc2c1O (stereo unspecified),-3,6,2,31,0
CC(C)n1c(/C=C/c2ccccc2)nc2ccccc21,79,-27,2,0,107*
CCOC(=O)c1sc2c(c1C)c(=O)n(Cc1ccccc1)c(=O)n2CCN(C)C,2,9,-1,59*,7
COc1ccc(-n2ncc3c(NCc4cccs4)ncnc32)cc1,23,13,4,16,47
CCOC(=O)Cc1csc(NC(=O)CCCN2C(=O)c3ccccc3C2=O)n1,-5,-4,0,-20,-4
SMILES,HSF1 inhib,Calb FLC,HIF activator,T cruzi inh,HSF1 activator
COC(=O)C1=C(C(=O)OC)[C@@H]2N(C)c3ccc(OC)cc3[C@@]23C[C@@H](C(=O)OC)N(C(=O)c2cc(C)oc2C)C3=N1,12,-9,0,7,15
CCOC(=O)c1sc(NC(=S)NC(=O)C23CC4CC(CC(C4)C2)C3)cc1C,-12,4,0,49,-3
COc1ccc(OCc2cc(C(=O)N(C)CCC3CCOCC3)no2)c(Cl)c1,38,2,3,13,77*
CC1CCCC/C1=N\Nc1ccc(S(N)(=O)=O)cc1[N+](=O)[O-] (stereo unspecified),44,-9,-1,4,68*
Cc1ccc(-c2cc(C(F)F)n3ncc(C(=O)N4CCCCC4c4cccnc4)c3n2)cc1 (stereo unspecified),0,-4,-1,63*,-2
Cc1nc2sc(C(c3ccccc3)N3CCN(C)CC3)c(O)n2n1 (stereo unspecified),-3,29,0,-14,-18
Cc1ccc(C(C(=O)NC2CCCCC2)N(C(=O)Cc2c[nH]c3ccccc23)c2ccccc2)o1 (stereo unspecified),32,-17,0,56*,58*
O=C(Nc1ccccc1)N1CCCN(c2ccc(C(F)(F)F)cc2[N+](=O)[O-])CC1,39,0,1,2,54*
O=[N+]([O-])c1ccccc1N/N=C/c1c[nH]c2ccccc12,98,6,3,-7,150*
O=C1c2ccccc2C(Nc2ccccc2)N1Cc1ccc2c(c1)OCO2 (stereo unspecified),15,-6,0,-1,7
CCN1CCCc2cc(CN(CCN3CCOCC3)C(=S)Nc3ccccc3C)ccc21,-1,15,0,35,-3
CCOC(=O)c1sc(NC(=O)c2cccs2)cc1C,18,-12,2,20,?
Cc1cccc(C)c1NC(=O)c1c[nH]c2ccccc12,14,0,4,-4,38
O=C(Oc1cccc2cccnc12)c1ccco1,-4,-3,0,-13,9
CCOC(=O)CSc1ccc2nnc(CCNS(=O)(=O)c3ccc(C)cc3)n2n1,-9,-2,-1,-2,-12
COC(=O)[C@@H](NC(=O)N1CCC(Cc2ccccc2)CC1)C(C)C,-6,-12,-5,0,3
Cc1c(N=NC2=C(O)CCCC2=O)c(=O)n(-c2ccccc2)n1C,-2,-4,0,-4,-14
COCCn1c(C)cc(C2=NNC(=Nc3ccccc3F)SC2)c1C,-89*,-44,-7,4,-90
CN1CC(c2ccccc2)Oc2ccccc2C1=S (stereo unspecified),-7,4,0,-12,-8
CCn1c(O)c(N=NC(=O)c2cccs2)c2ccccc21,19,54*,1,24,63*
Cc1cc(/C=C2\SC(=O)N(C)C2=O)c(C)n1-c1ccc(S(N)(=O)=O)cc1,4,3,2,6,3
Cc1cc(C(F)(F)F)nc(CCNC(=O)C2CCC(=O)N(Cc3cccc(F)c3)C2)n1 (stereo unspecified),-8,6,-1,-7,13
COc1cccc(N2C(=NC(=O)CCC3CCCC3)SC3CS(=O)(=O)CC32)c1 (stereo unspecified),-3,-1,0,3,7
Cc1cccc(NC(=O)CSc2nnc(C3CC3)n2CC2CCCO2)c1 (stereo unspecified),-1,-6,0,6,0
CCOc1ccccc1NCc1cc(=O)oc2cc(C)c(O)cc12,-3,40,0,40,-8
Cc1ccccc1-n1nc2c(c1NC(=O)c1cc3ccccc3o1)CS(=O)(=O)C2,6,-4,0,-2,-12
O=c1c2ccccc2nc(N/N=C/c2c(O)ccc3ccccc23)n1O,5,106*,15*,-10,1
Cc1ccc(-n2nc(C)c3cc(C(=O)O)sc32)cc1,-69*,nt,0,-8,-76
